Assay [1] deals with Platelet. As to the kind of experiment: Inhibition of platelet activating factor-induced pig platelet aggregation measured for 5 mins. The format is functional, cell-based. The settings on record: Sus scrofa.
Assay [2] relates to Rattus norvegicus. As to the kind of experiment: Antithrombotic activity in Wistar rat assessed as reduction of thrombus weight at 30 nmol/kg, iv. The format is functional. Summed up: (§1)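 Male Wistar rats (250–300 g) with an arteriovenous shunt: a polyethylene tube holding a thread joins the right carotid artery to the left jugular vein. Heparin sodium is injected through the tube, then vehicle (NS) or drug dissolved in NS and kept on ice. Blood flows for 15 min, and the wet thrombus on the thread is weighed. Analysis by ANOVA.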

Assay [3] has as its system Platelet. Nature of the assay: Inhibition of thrombin-induced pig platelet aggregation measured for 5 mins. The settings on record: Sus scrofa. The format is functional, cell-based. The gist of the method:
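Pig blood spun at 1000g for 10 min to give PRP and at 1500g for 10 min to give PPP. Platelets adjusted to 2×10⁸/ml with autologous PPP, and 0.5 ml is pre-mixed with NS or drug at six tenfold-spaced final concentrations. After baseline the agonist is added (thrombin final 0.1 U/ml). Optical aggregation is read at 37 °C for 5 min. Peak height is taken as maximal aggregation, and % inhibition is calculated against NS. Run in sextuplicate; IC50 from the concentration–inhibition curve.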

Assay [4] deals with Platelet. As to the kind of experiment: Inhibition of adenosine diphosphate-induced pig platelet aggregation measured for 5 mins. The format is functional, cell-based. As to conditions: Sus scrofa.
Assay [5] concerns Platelet. Nature of the assay: Inhibition of arachidonic acid-induced pig platelet aggregation measured for 5 mins. As to conditions: Sus scrofa. It is filed as functional, cell-based.
Assay [6] concerns Rattus norvegicus. As to the kind of experiment: Antithrombotic activity in Wistar rat assessed as reduction of thrombus weight at 15 umol/kg, iv. It is filed as functional. Summed up: as §1
Assay [7] concerns Rattus norvegicus. As to the kind of experiment: Antithrombotic activity in Wistar rat assessed as reduction of thrombus weight at 30 nmol/kg, po. It is filed as functional. The gist of the method: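 Drug in NS (or NS alone, 0.6 ml) is given orally to male Wistar rats (250–300 g), then pentobarbital sodium 80.0 mg/kg ip. Thirty min later the right carotid artery and left jugular vein are exposed and joined by a heparinized thread-containing shunt. Blood flows for 15 min, and the wet thrombus is weighed. n=12; analysis by ANOVA.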

Assay [8] deals with Rattus norvegicus. Nature of the assay: Antithrombotic activity in Wistar rat assessed as reduction of thrombus weight at 0.03 nmol/kg, iv. It is filed as functional. The gist of the method:
as §1

Assay [9] deals with Rattus norvegicus. As to the kind of experiment: Antithrombotic activity in iv dosed Wistar rat assessed as reduction of thrombus weight. The format is functional, organism-based. The gist of the method:
as §1

Assay [10] deals with Rattus norvegicus. As to the kind of experiment: Antithrombotic activity in Wistar rat assessed as reduction of thrombus weight at 3 nmol/kg, iv. The format is functional. The gist of the method: as §1
In assay [11] the test system is Rattus norvegicus. As to the kind of experiment: Antithrombotic activity in Wistar rat assessed as reduction of thrombus weight at 165 umol/kg, iv. The format is functional. The gist of the method:
as §1

Assay [12] deals with Rattus norvegicus. As to the kind of experiment: Antithrombotic activity in Wistar rat assessed as reduction of thrombus weight at 0.3 nmol/kg, iv. It is filed as functional. Summed up:
as §1

Square brackets hold non-standard residues; d marks the D form. Peptide text beside a SMILES is read from it. Tic = O=C(O)[C@@H]1Cc2ccccc2CN1

On to `N[C@@H](CCC(=O)O)C(=O)N1Cc2ccccc2C[C@H]1C(=O)N[C@@H](CCC(=O)O)C(=O)O` (H-Glu-[Tic]-Glu-OH), for which the IC50 in [1] turned out to be 4.19 nM; in assay [3], 10.3 nM; in [4], 2.19 nM; in [5] it was 9.86 nM. The Activity in assay [2] is on record as 18.95 mg.
The like results for `N[C@@H](Cc1ccc(O)cc1)C(=O)N1Cc2ccccc2C[C@H]1C(=O)N[C@@H](Cc1ccc(O)cc1)C(=O)O` (H-Tyr-[Tic]-Tyr-OH) were, in that order, 4.52 nM, 9.84 nM, 2.58 nM, 8.83 nM and 18.79 mg.
Regarding `CC(C)[C@H](N)C(=O)N1Cc2ccccc2C[C@H]1C(=O)N[C@H](C(=O)O)C(C)C` (H-Val-[Tic]-Val-OH), the IC50 turned out to be 5.87 nM in [1], 9.25 nM in assay [3], 2.57 nM in assay [4] and 9.08 nM in [5]. In assay [2], the Activity amounted to 19.42 mg.
Regarding `O=C(O)[C@@H]1Cc2ccccc2CN1`, the Activity in assay [6] is 21.52 mg.
Regarding `CC(C)C[C@H](NC(=O)[C@@H]1Cc2ccccc2CN1C(=O)[C@@H](N)CC(C)C)C(=O)O` (H-Leu-[Tic]-Leu-OH), the IC50 was found to be 5.03 nM in [1], 10 nM in assay [3], 2.57 nM in assay [4] and 8.17 nM in assay [5]. Besides, the Activity in assay [2] amounted to 19.53 mg.
As for `NCCCC[C@H](NC(=O)[C@@H]1Cc2ccccc2CN1C(=O)[C@@H](N)CCCCN)C(=O)O` (H-Lys-[Tic]-Lys-OH), the IC50 was found to be 5.67 nM in [1], 8.98 nM in [3], 3.73 nM in assay [4] and 9.64 nM in [5]. For the same molecule, the Activity is reported as 18.65 mg in [2] and 19.72 mg in [7].
For `CC[C@H](C)[C@H](N)C(=O)N1Cc2ccccc2C[C@H]1C(=O)N[C@H](C(=O)O)[C@@H](C)CC` (H-Ile-[Tic]-Ile-OH), the IC50 in assay [1] stood at 5.64 nM; in [3], 11.3 nM; in [4] it was 2.89 nM; in [5], 8.92 nM. The Activity in assay [2] was determined as 24.3 mg.
For the molecule `CSCC[C@H](NC(=O)[C@@H]1Cc2ccccc2CN1C(=O)[C@@H](N)CCSC)C(=O)O` (H-Met-[Tic]-Met-OH), the IC50 in assay [1] is 4.91 nM; in [3] it was 9.99 nM; in assay [4] it was 3.42 nM; in assay [5], 8.19 nM. The Activity in assay [2] is on record as 19.36 mg.
Turning to `N[C@@H](CC(=O)O)C(=O)N1Cc2ccccc2C[C@H]1C(=O)N[C@@H](CC(=O)O)C(=O)O` (H-Asp-[Tic]-Asp-OH), the IC50 in [1] came out at 4.37 nM; in assay [3] it was 11.1 nM; in [4], 3.48 nM; in assay [5], 9.55 nM. Moreover, the Activity in assay [2] was found to be 20.49 mg.
Regarding `N=C(N)NCCC[C@H](NC(=O)[C@@H]1Cc2ccccc2CN1C(=O)[C@@H](N)CCCNC(=N)N)C(=O)O` (H-Arg-[Tic]-Arg-OH), the IC50 was found to be 6.07 nM in [1], 9.87 nM in assay [3], 3.15 nM in [4] and 9.17 nM in [5]. Moreover, the Activity in [8] was 19.71 mg; in [2], 10.61 mg; in [7] it was 15.15 mg; in assay [9] it was “Dose-dependent effect”; in assay [10] it was 16.29 mg.
Regarding `N[C@@H](Cc1ccccc1)C(=O)N1Cc2ccccc2C[C@H]1C(=O)N[C@@H](Cc1ccccc1)C(=O)O` (H-Phe-[Tic]-Phe-OH), the 50% inhibitory concentration (IC50) in assay [1] worked out at 4.92 nM; in assay [3], 8.87 nM; in assay [4], 2.23 nM; in assay [5] it was 7.84 nM. Further, the Activity in assay [2] was 22.51 mg.
Turning to `CC(=O)Oc1ccccc1C(=O)O` [ASPIRIN], in assay [11], the Activity was determined as 13.22 mg.
Turning to `NCC(=O)N1Cc2ccccc2C[C@H]1C(=O)NCC(=O)O` (H-Gly-[Tic]-Gly-OH), the IC50 was found to be 5.15 nM in assay [1], 10.6 nM in assay [3], 2.44 nM in [4] and 7.95 nM in assay [5]. Also, the Activity in assay [2] is 25.2 mg.
Take `C[C@@H](O)[C@H](N)C(=O)N1Cc2ccccc2C[C@H]1C(=O)N[C@H](C(=O)O)[C@@H](C)O` (H-Thr-[Tic]-Thr-OH): the IC50 in assay [1] worked out at 4.14 nM; in [3], 10.8 nM; in assay [4], 2.89 nM; in assay [5], 10 nM. For the same molecule, the Activity is 14.32 mg in [2]; 28.63 mg in [12]; 17.53 mg in [7]; “Dose-dependent effect” in [9]; 20.95 mg in [10].
Take `NC(=O)C[C@H](NC(=O)[C@@H]1Cc2ccccc2CN1C(=O)[C@@H](N)CC(N)=O)C(=O)O` (H-Asn-[Tic]-Asn-OH): the IC50 amounted to 5.39 nM in assay [1], 8.43 nM in assay [3], 3.07 nM in [4] and 8.28 nM in [5]. The Activity came out at 17.95 mg in [2] and 16.88 mg in assay [7].
Consider `N[C@@H](CS)C(=O)N1Cc2ccccc2C[C@H]1C(=O)N[C@@H](CS)C(=O)O` (H-Cys-[Tic]-Cys-OH), for which the IC50 was found to be 6.32 nM in assay [1], 9.64 nM in assay [3], 3.26 nM in [4] and 8.18 nM in assay [5]. Besides, in [2], the Activity stood at 19.35 mg.
In the case of `NC(=O)CC[C@H](NC(=O)[C@@H]1Cc2ccccc2CN1C(=O)[C@@H](N)CCC(N)=O)C(=O)O` (H-Gln-[Tic]-Gln-OH), the IC50 is 5.72 nM in assay [1], 9.13 nM in assay [3], 2.55 nM in assay [4] and 8.37 nM in assay [5]. Also, the figures for the Activity in [2] and in assay [7] were 18.13 mg and 18.23 mg, respectively.
With `N[C@@H](CO)C(=O)N1Cc2ccccc2C[C@H]1C(=O)N[C@@H](CO)C(=O)O` (H-Ser-[Tic]-Ser-OH), the IC50 in assay [1] was found to be 5.36 nM; in assay [3] it was 10.2 nM; in assay [4], 2.17 nM; in [5], 7.99 nM. In addition, the Activity in [2] is reported as 20.97 mg.
The like results for `N[C@@H](Cc1c[nH]cn1)C(=O)N1Cc2ccccc2C[C@H]1C(=O)N[C@@H](Cc1cnc[nH]1)C(=O)O` (H-His-[Tic]-His-OH) were, in that order, 5.57 nM, 10 nM, 2.84 nM, 9.38 nM and 20.91 mg.
With `C[C@H](N)C(=O)N1Cc2ccccc2C[C@H]1C(=O)N[C@@H](C)C(=O)O`, the half-inhibitory concentration (IC50) came out at 5.6 nM in assay [1], 9.48 nM in [3], 2.36 nM in [4] and 8.73 nM in assay [5]. The Activity is 17.12 mg in [2]; 29.77 mg in [12]; 18.89 mg in assay [7]; “Dose-dependent effect” in [9]; 23.35 mg in assay [10].

Usually IC50 stands for the concentration at which inhibition is half-maximal. Read a high IC50 as weaker potency in that assay.

Values taken from ChEMBL document CHEMBL1156936, “2,3-Diamino acid modifying 3S-tetrahydroisoquinoline-3-carboxylic acids: leading to a class of novel agents with highly unfolded conformation, selective in vitro anti-platelet aggregation and potent in vivo anti-thrombotic activity” (Bioorg Med Chem, 2010).
